This is an account of results in ChEMBL document CHEMBL5108049, “Development and Characterization of Type I, Type II, and Type III LIM-Kinase Chemical Probes” (J Med Chem, 2022).

Structures are written as SMILES.

Assay [1] concerns N1E-115. The assay can be described thus: Inhibition of neurite outgrowth in BMP7 stimulated mouse N1E-115 cells transfected with siFMR1 preincubated for 12 hrs followed by BMP7 stimulation for 24 hrs. It counts as functional, cell-based. The note with it: dose 0.05-5 µM, time 36.0 hrs, DDE = dose-dependent effect. A digest of the protocol:
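At 60 h, the medium was switched to 0.2% FBS containing inhibitor (0.05, 0.5 or 5 μM; DMSO stock) or DMSO for 12 h, then 10 ng/mL BMP7 was added for 24 h. The percentage of cells with neurites longer than one cell body was counted by microscopy, ≥100 cells per condition; mean + SD, N = 4.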

Assay [2] deals with T1, LIM domain kinase 1 (Homo sapiens, UniProt P53667). The assay is described as follows: Binding affinity to recombinant LIMK1 (330 to 637 residues) (unknown origin) expressed in baculovirus infected insect cells assessed as change in melting temperature at 10 uM by differential scanning fluorimetry.
Target sequence in this assay (P53667 whole entry, looked up, the tested form may be a part): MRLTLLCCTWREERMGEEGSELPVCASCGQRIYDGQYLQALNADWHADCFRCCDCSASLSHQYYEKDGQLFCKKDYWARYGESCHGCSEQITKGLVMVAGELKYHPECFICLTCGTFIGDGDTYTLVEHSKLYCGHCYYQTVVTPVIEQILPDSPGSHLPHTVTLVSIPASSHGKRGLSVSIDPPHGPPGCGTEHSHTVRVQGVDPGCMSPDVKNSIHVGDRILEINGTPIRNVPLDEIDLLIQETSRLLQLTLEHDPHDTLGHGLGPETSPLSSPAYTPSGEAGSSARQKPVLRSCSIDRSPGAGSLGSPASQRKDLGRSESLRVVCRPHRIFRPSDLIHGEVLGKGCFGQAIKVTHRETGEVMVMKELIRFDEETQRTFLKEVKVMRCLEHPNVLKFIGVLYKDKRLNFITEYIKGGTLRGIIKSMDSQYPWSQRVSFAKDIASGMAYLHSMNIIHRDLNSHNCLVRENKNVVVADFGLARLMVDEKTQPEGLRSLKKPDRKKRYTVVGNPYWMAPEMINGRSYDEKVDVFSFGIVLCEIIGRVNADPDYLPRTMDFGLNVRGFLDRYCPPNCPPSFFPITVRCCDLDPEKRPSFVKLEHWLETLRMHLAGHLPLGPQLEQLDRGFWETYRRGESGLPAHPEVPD
Assay [3] deals with T2, LIM domain kinase 2 (Homo sapiens, UniProt P53671). The assay is described as follows: Binding affinity to recombinant LIMK2 (330 to 632 residues) (unknown origin) expressed in baculovirus infected insect cells assessed as change in melting temperature at 10 uM by differential scanning fluorimetry.
Target sequence in this assay (P53671 whole entry, looked up, the tested form may be a part): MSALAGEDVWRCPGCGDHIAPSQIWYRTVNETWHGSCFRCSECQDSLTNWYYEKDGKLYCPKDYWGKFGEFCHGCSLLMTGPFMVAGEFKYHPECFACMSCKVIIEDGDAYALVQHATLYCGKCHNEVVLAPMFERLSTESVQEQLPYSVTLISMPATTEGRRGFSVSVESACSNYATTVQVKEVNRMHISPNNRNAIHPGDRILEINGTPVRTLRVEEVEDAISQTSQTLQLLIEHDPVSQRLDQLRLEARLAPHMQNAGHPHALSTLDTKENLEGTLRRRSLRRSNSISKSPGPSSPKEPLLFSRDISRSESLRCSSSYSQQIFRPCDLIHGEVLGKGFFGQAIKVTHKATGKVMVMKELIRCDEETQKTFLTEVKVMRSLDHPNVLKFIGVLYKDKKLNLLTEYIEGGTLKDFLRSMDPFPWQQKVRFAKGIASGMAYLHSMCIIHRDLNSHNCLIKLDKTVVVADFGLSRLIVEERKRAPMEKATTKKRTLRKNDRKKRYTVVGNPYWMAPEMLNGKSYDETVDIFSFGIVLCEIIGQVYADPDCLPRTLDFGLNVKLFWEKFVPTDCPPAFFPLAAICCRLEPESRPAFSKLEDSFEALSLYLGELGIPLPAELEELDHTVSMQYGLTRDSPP
Assay [4] concerns the target T1, LIM domain kinase 1. The assay is described as follows: Inhibition of recombinant full length LIMK1 (330 to 637 residues) (unknown origin) expressed in HEK293T cells incubated for 2 hrs in presence of tracer K10 by NanoBRET assay. It counts as cell-based. On the technique in general: In BRET a luciferase serves as donor, and the signal depends on an acceptor being close.
Target sequence in this assay (P53667 whole entry, the tested form may be a part): as the sequence (P53667 whole entry, looked up, the tested form may be a part) above

Assay [5] addresses T2, LIM domain kinase 2. The assay is described as follows: Inhibition of recombinant full length LIMK2 (330 to 632 residues) (unknown origin) expressed in HEK293T cells incubated for 2 hrs in presence of tracer K10 by NanoBRET assay. It counts as cell-based.
Target sequence in this assay (P53671 whole entry, the tested form may be a part): as the sequence (P53671 whole entry, looked up, the tested form may be a part) above

With `CCCCN(Cc1ccccc1)C(=O)c1ccc(S(=O)(=O)Nc2ccccc2)cc1`, in assay [1], the inhibition result was “Dde”.

With `CC(C)C(=O)Nc1ncc(-c2cc(C(F)F)nn2-c2c(Cl)cccc2Cl)s1`, in assay [1], the inhibition result is “Dde”.

For the compound `CC(C)C(=O)Nc1ncc(C(=O)NCCN(Cc2ccccc2)C(=O)c2ccc(S(=O)(=O)Nc3ccccc3)cc2)s1`, the inhibition result in assay [1] was “Dde”.

Usually ΔTm stands for the shift of the melting midpoint relative to a reference. Take `CN(Cc1ccccc1)C(=O)c1ccc(S(=O)(=O)Nc2cccc(Cl)c2)cc1`: the ΔTm in assay [2] was found to be 0.9 °C.

With `CN(CCc1ccccc1)C(=O)c1ccc(S(=O)(=O)Nc2ccccc2)cc1`, the values for the ΔTm in assay [2] and in assay [3] were 1.3 °C and 3.2 °C, respectively.

The IC50 is the concentration that inhibits the measured activity by half. Turning to `O=C(c1ccc(S(=O)(=O)Nc2ccccc2)cc1)N(CCc1cn(Cc2ccccc2)nn1)Cc1ccccc1`, the shift in melting temperature (ΔTm) is 6.8 °C in assay [2] and 12.3 °C in assay [3]. Also, the IC50 in assay [4] came out at 472 nM; in assay [5] it was 121 nM.

As to `O=C(c1ccc(S(=O)(=O)Nc2ccccc2)cc1)N(CCc1ccccc1)Cc1ccccc1`, the ΔTm in assay [2] was 8.6 °C. Further, the IC50 was determined as 251 nM in assay [4] and 92 nM in assay [5].

As for `CN(Cc1ccccc1)C(=O)c1ccc(S(=O)(=O)Nc2ccccc2)cc1`, the ΔTm in assay [2] turned out to be 4.5 °C.

On to `CN(Cc1ccccc1)C(=O)c1ccc(S(=O)(=O)NCCc2ccccc2)cc1`, for which the ΔTm in assay [2] worked out at 0.9 °C; in assay [3], 0.1 °C.
